# Legend:
# Type in all cases: functional
# Rattus norvegicus [1] = test: (§1) Antioxidant activity against CCl4-induced oxidative hepatic injury Wistar albino rat model assessed as effect on liver cytosolic catalase activity per mg protein at 100 mg/kg, ip for 7 consecutive days prior to CCL4 challenge measured 24 hrs post CCl4 challenge (reference value: 218.25 +/-11.43 U/mg protein); settings: route intraperitoneal
# Rattus norvegicus [2] = test: as §1, with “GSH-Px” for “catalase”, “0.27 +/-0.01” for “218.25 +/-11.43”; settings: route intraperitoneal
# Rattus norvegicus [3] = test: as §1, with “SOD” for “catalase”, “5.42 +/-0.29” for “218.25 +/-11.43”; settings: route intraperitoneal
# Procedure, shortened: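 Wistar albino rats (100–150 g), 7 per group, dosed i.p. at 100 mg/kg/day for 7 days. Then CCl4 in olive oil (1:1) i.p. at 0.6 mL/kg. Liver taken 24 h later, homogenized in 1.15% KCl-10 mM phosphate/EDTA pH 7.4, cytosol obtained by sequential centrifugation. SOD read as the rate of cytochrome C reduction at 550 nm over 5 min (xanthine/xanthine oxidase, KCN, deoxycholate). Units/mg Lowry protein.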
# [4] = tested on: Radical scavenging activity; test: Antioxidant activity assessed as DPPH radical scavenging activity at 300 uM after 30 mins by spectrophotometry
# Procedure, shortened: (§2)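 Wistar-independent cell-free assay: 5 µl sample in 96% ethanol (solutions 0.5, 1.0, 2.0, 4.0, 8.0, 12.0 mM before mixing) added to 195 µl DPPH in 96% ethanol (solution labelled […]). Incubated 30 min at 25 °C, then A518 read. %AA = (A_DPPH − A_sample)/(A_DPPH − A_ethanol)×100. Triplicates averaged. IC50 from linear regression of mean %AA against concentration. Resveratrol positive control.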
# [5] = tested on: Radical scavenging activity; test: Antioxidant activity assessed as DPPH radical scavenging activity at 200 uM after 30 mins by spectrophotometry; procedure, shortened: as §2
# [6] = tested on: Radical scavenging activity; test: Antioxidant activity assessed as DPPH radical scavenging activity at 100 uM after 30 mins by spectrophotometry; procedure, shortened: as §2
# [7] = tested on: Radical scavenging activity; test: Antioxidant activity assessed as DPPH radical scavenging activity at 50 uM after 30 mins by spectrophotometry; procedure, shortened: as §2
# [8] = tested on: Radical scavenging activity; test: Antioxidant activity assessed as DPPH radical scavenging activity at 25 uM after 30 mins by spectrophotometry; procedure, shortened: as §2
# [9] = tested on: Radical scavenging activity; test: Antioxidant activity assessed as DPPH radical scavenging activity at 12.5 uM after 30 mins by spectrophotometry; procedure, shortened: as §2
# [10] = tested on: Radical scavenging activity; test: Antioxidant activity assessed as DPPH radical scavenging activity after 30 mins by spectrophotometry; procedure, shortened: as §2
Compound,IC50 [10] [µM],Activity (Rattus norvegicus [1]) [U/mg],Activity (Rattus norvegicus [2]) [U/mg],Activity (Rattus norvegicus [3]) [U/mg],Activity [4] [%],Activity [5] [%],Activity [6] [%],Activity [7] [%],Activity [8] [%],Activity [9] [%]
CC(=O)OC[C@H]1O[C@@H](NC(=S)N/N=C/c2ccc(C(C)C)cc2)[C@H](OC(C)=O)[C@@H](OC(C)=O)[C@H]1OC(C)=O,> 300,391,1.01,9.92,24.5,18.1,15.1,9.65,5.32,2.17
CC(=O)OC[C@H]1O[C@@H](NC(=S)N/N=C/c2cccc([N+](=O)[O-])c2)[C@H](OC(C)=O)[C@@H](OC(C)=O)[C@H]1OC(C)=O,283,361,0.73,9.01,51.2,38.3,26.3,19.6,13.7,7.05
Oc1ccc(/C=C/c2cc(O)cc(O)c2)cc1 [RESVERATROL],94,285,0.35,7.49,75.6,70.4,54,33.8,22.6,9.13
CC(=O)OC[C@H]1O[C@@H](NC(=S)N/N=C/c2ccc(Cl)cc2)[C@H](OC(C)=O)[C@@H](OC(C)=O)[C@H]1OC(C)=O,270,358,0.7,8.91,55.4,38.4,19.8,17.6,10.1,7.15
CCOc1cc(/C=N/NC(=S)N[C@@H]2O[C@H](COC(C)=O)[C@H](OC(C)=O)[C@H](OC(C)=O)[C@H]2OC(C)=O)ccc1O,71,284,0.69,6.45,69.2,68.3,59.4,45.4,30.2,14.2
COc1ccc(/C=N/NC(=S)N[C@@H]2O[C@H](COC(C)=O)[C@H](OC(C)=O)[C@H](OC(C)=O)[C@H]2OC(C)=O)cc1O,182,352,0.59,8.76,69.6,56.8,40.1,28.2,17.4,8.16
CC(=O)OC[C@H]1O[C@@H](NC(=S)N/N=C/c2ccc([N+](=O)[O-])cc2)[C@H](OC(C)=O)[C@@H](OC(C)=O)[C@H]1OC(C)=O,210,352,0.71,8.79,64.5,53.3,29.1,18.5,11.3,6.11

# More lines, main results first:
IC50 [10] [µM],Compound,Activity (Rattus norvegicus [1]) [U/mg],Activity (Rattus norvegicus [2]) [U/mg],Activity (Rattus norvegicus [3]) [U/mg],Activity [4] [%],Activity [5] [%],Activity [6] [%],Activity [7] [%],Activity [8] [%],Activity [9] [%]
75,COc1cc(/C=N/NC(=S)N[C@@H]2O[C@H](COC(C)=O)[C@H](OC(C)=O)[C@H](OC(C)=O)[C@H]2OC(C)=O)ccc1O,290,0.37,6.57,74,71.2,60.3,45.6,27.1,9.45
108,CC(=O)OC[C@H]1O[C@@H](NC(=S)N/N=C/c2ccc(O)cc2)[C@H](OC(C)=O)[C@@H](OC(C)=O)[C@H]1OC(C)=O,332,0.51,8.24,75.1,68.7,49.2,33.3,22.6,11.4
197,CC(=O)OC[C@H]1O[C@@H](NC(=S)N/N=C/c2ccc(F)cc2)[C@H](OC(C)=O)[C@@H](OC(C)=O)[C@H]1OC(C)=O,351,0.69,8.6,67.2,55.6,34.3,17.1,13.3,8.51
206,CC(=O)OC[C@H]1O[C@@H](NC(=S)N/N=C/c2ccc(C)cc2)[C@H](OC(C)=O)[C@@H](OC(C)=O)[C@H]1OC(C)=O,354,0.72,8.82,65,53.3,32.8,18.1,12.8,7.21
276,COc1cccc(/C=N/NC(=S)N[C@@H]2O[C@H](COC(C)=O)[C@H](OC(C)=O)[C@H](OC(C)=O)[C@H]2OC(C)=O)c1,362,0.71,8.89,55.1,34,27.2,15.6,11.5,7.34
56,CC(=O)OC[C@H]1O[C@@H](NC(=S)N/N=C/c2ccc(N(C)C)cc2)[C@H](OC(C)=O)[C@@H](OC(C)=O)[C@H]1OC(C)=O,295,0.71,5.81,78.5,74.5,68.2,48.9,30.9,14.3
> 300,CC(=O)OC[C@H]1O[C@@H](NC(=S)N/N=C/c2ccc(Br)cc2)[C@H](OC(C)=O)[C@@H](OC(C)=O)[C@H]1OC(C)=O,389,0.98,9.95,44.3,35.4,23.5,17.5,9.04,5.38

# Reference: ChEMBL document CHEMBL2321718, “Antioxidant activities of thiosemicarbazones from substituted benzaldehydes and N-(tetra-O-acetyl-β-D-galactopyranosyl)thiosemicarbazide” (Eur J Med Chem, 2013)
